Activity calls are given as the source filed them. The calls are words filed in the database; no cut-off is given here.

The values below come from ChEMBL document CHEMBL1152489, “Synthesis and biological evaluation of a novel series of 1,5-benzothiazepine derivatives as potential antimicrobial agents” (2009).

Test [1] relates to Staphylococcus aureus. Briefly: Antibacterial activity against Staphylococcus aureus ATCC 25923 at 100 ug/disk after 24 hrs by disk diffusion method. The following applies: for zone of inhibition at 100 µg/disc: ATCC 25923, 24 h, read-out: IZ. The test is classed as functional. Summed up:
(§1)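 Disk diffusion on media seeded with the organism. Sterile paper discs (6 mm) carried test compound dissolved in DMSO at 12.5, 50, 100 or 200 µg/disc. DMSO-only discs served as controls. Plates were incubated 24 h at 37 °C. The read-out is the growth-inhibition zone diameter in mm, averaged over three trials (±1 mm).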
Background: Agar diffusion results depend on both activity and mobility in agar.

Test [2] deals with Staphylococcus aureus. The test can be described thus: Antibacterial activity against Staphylococcus aureus ATCC 25923 at 200 ug/disk after 24 hrs by disk diffusion method. The following applies: for zone of inhibition at 200 µg/disc: ATCC 25923, 24 h, read-out: IZ. The test is classed as functional. Summed up: as §1
Test [3] concerns Escherichia coli. Briefly: Antibacterial activity against Escherichia coli ATCC 44752 at 100 ug/disk after 24 hrs by disk diffusion method. The test is classed as functional, organism-based. In outline:
as §1

The test system of test [4] is Escherichia coli. Briefly: Antibacterial activity against Escherichia coli ATCC 44752 at 50 ug/disk after 24 hrs by disk diffusion method. The class given is functional, organism-based. Summed up:
as §1

In test [5] the test system is Staphylococcus epidermidis. The test can be described thus: Antibacterial activity against Staphylococcus epidermidis ATCC 26069 at 50 ug/disk after 24 hrs by disk diffusion method. The test is classed as functional. As to conditions: for zone of inhibition at 50 µg/disc: ATCC 26069, 24 h, read-out: IZ. Summed up: as §1
Test [6] relates to Candida albicans. The test can be described thus: Antifungal activity against Candida albicans ATCC 10231 at 50 ug/disk after 24 hrs by disk diffusion method. The class given is functional. The following applies: for zone of inhibition at 50 µg/disc: ATCC 10231, 24 h, read-out: IZ. Summed up:
as §1

Test [7] deals with Staphylococcus aureus. The test can be described thus: Antibacterial activity against Staphylococcus aureus ATCC 25923 at 50 ug/disk after 24 hrs by disk diffusion method. The class given is functional. The following applies: for zone of inhibition at 50 µg/disc: ATCC 25923, 24 h, read-out: IZ. Summed up: as §1
The test system of test [8] is Escherichia coli. Briefly: Antibacterial activity against Escherichia coli ATCC 44752 at 200 ug/disk after 24 hrs by disk diffusion method. The class given is functional, organism-based. In outline: as §1
Test [9] concerns Staphylococcus epidermidis. The test can be described thus: Antibacterial activity against Staphylococcus epidermidis ATCC 26069 at 200 ug/disk after 24 hrs by disk diffusion method. The test is classed as functional. As to conditions: for zone of inhibition at 200 µg/disc: ATCC 26069, 24 h, read-out: IZ. In outline:
as §1

In test [10] the test system is Staphylococcus epidermidis. Briefly: Antibacterial activity against Staphylococcus epidermidis ATCC 26069 at 100 ug/disk after 24 hrs by disk diffusion method. The test is classed as functional. As to conditions: for zone of inhibition at 100 µg/disc: ATCC 26069, 24 h, read-out: IZ. Summed up:
as §1

Test [11] concerns Candida albicans. Briefly: Antifungal activity against Candida albicans ATCC 10231 at 100 ug/disk after 24 hrs by disk diffusion method. The test is classed as functional. The following applies: for zone of inhibition at 100 µg/disc: ATCC 10231, 24 h, read-out: IZ. Summed up: as §1
Test [12] has as its system Candida albicans. The test can be described thus: Antifungal activity against Candida albicans ATCC 10231 at 200 ug/disk after 24 hrs by disk diffusion method. The test is classed as functional. The following applies: for zone of inhibition at 200 µg/disc: ATCC 10231, 24 h, read-out: IZ. In outline: as §1

Consider `CC(=O)C1=C(C)Nc2cc(Cl)ccc2SC1c1ccccc1` (stereo unspecified), for which the zone of inhibition at 100 µg/disc in the test with Staphylococcus aureus [1] worked out at 7 mm; in [10] it was 8 mm; in the test on Candida albicans [11] it was 9 mm. Moreover, the values for the zone of inhibition at 200 µg/disc (with Staphylococcus aureus [2]; in test [9]; in the test on Candida albicans [12]) were 10 mm, 11 mm and 13 mm, respectively. The “inhibition zone (IZ)” value in the test with Escherichia coli [3], in the test with Escherichia coli [4] and with Escherichia coli [8] was “inactive” each time. The zone of inhibition at 50 µg/disc (in [5]; with Candida albicans [6]; in the test with Staphylococcus aureus [7]) was 7 mm in each case.
For the molecule `CC(=O)C1=C(C)Nc2ccccc2SC1c1ccccc1` (stereo unspecified), the zone of inhibition at 100 µg/disc turned out to be 8 mm in the test with Staphylococcus aureus [1], 7 mm in test [10] and 7 mm with Candida albicans [11]. The zone of inhibition at 200 µg/disc with Staphylococcus aureus [2] amounted to 11 mm; in test [9], 10 mm; with Candida albicans [12], 10 mm. Also, the “inhibition zone (IZ)” value (with Escherichia coli [3]; in the test on Escherichia coli [4]; in test [5]; in the test with Candida albicans [6]; with Escherichia coli [8]) was “inactive” throughout. Further, the zone of inhibition at 50 µg/disc in the test with Staphylococcus aureus [7] came to 6.5 mm.
For `CC(=O)C1=C(C)Nc2ccccc2SC1c1ccccc1Cl` (stereo unspecified), the zone of inhibition at 100 µg/disc with Staphylococcus aureus [1] amounted to 8 mm; in test [10], 7.5 mm; with Candida albicans [11] it was 15 mm. In addition, the zone of inhibition at 200 µg/disc is 9 mm in the test on Staphylococcus aureus [2], 9 mm in test [9] and 15 mm in the test on Candida albicans [12]. Moreover, the “inhibition zone (IZ)” value in the test with Escherichia coli [3], with Escherichia coli [4] and with Escherichia coli [8] was “inactive” in each case. For the same molecule, the zone of inhibition at 50 µg/disc was 7.5 mm in [5], 12 mm in the test with Candida albicans [6] and 8 mm in the test with Staphylococcus aureus [7].
With `CC(=O)C1=C(C)Nc2ccccc2SC1c1ccc(O)cc1` (stereo unspecified), the zone of inhibition at 100 µg/disc in the test on Staphylococcus aureus [1] turned out to be 9.5 mm; in [10] it was 11 mm; in the test on Candida albicans [11], 17 mm. Besides, the results for the zone of inhibition at 200 µg/disc (with Staphylococcus aureus [2]; in [9]; with Candida albicans [12]) were 10 mm, 12 mm and 17 mm, respectively. Also, the “inhibition zone (IZ)” value with Escherichia coli [3], in the test on Escherichia coli [4] and with Escherichia coli [8] was “inactive” each time. The zone of inhibition at 50 µg/disc in [5] came to 11 mm; with Candida albicans [6] it was 15 mm; in the test with Staphylococcus aureus [7] it was 7 mm.
Consider `CC(=O)C1=C(C)Nc2cc(Cl)ccc2SC1c1ccc(Cl)cc1Cl` (stereo unspecified), for which the zone of inhibition at 100 µg/disc in the test with Staphylococcus aureus [1] is 7 mm. In addition, in the test on Staphylococcus aureus [2], the zone of inhibition at 200 µg/disc was determined as 10 mm. Further, the “inhibition zone (IZ)” value (in the test on Escherichia coli [3]; in the test on Escherichia coli [4]; in test [5]; with Candida albicans [6]; with Staphylococcus aureus [7]; with Escherichia coli [8]) was “inactive” in each case. The “inhibition zone (IZ)” value (in test [9]; in test [10]; with Candida albicans [11]; in the test with Candida albicans [12]) was “inactive” each time.
Regarding `CC(=O)C1=C(C)Nc2ccccc2SC1c1ccc([N+](=O)[O-])cc1` (stereo unspecified), the zone of inhibition at 100 µg/disc in the test on Staphylococcus aureus [1] worked out at 12 mm; in test [10] it was 12 mm; with Candida albicans [11], 18 mm. Besides, the zone of inhibition at 200 µg/disc in the test on Staphylococcus aureus [2] worked out at 13 mm; in [9] it was 13 mm; with Candida albicans [12], 20 mm. Moreover, the “inhibition zone (IZ)” value in the test on Escherichia coli [3], with Escherichia coli [4] and with Escherichia coli [8] was “inactive” each time. Further, the figures for the zone of inhibition at 50 µg/disc (in [5]; in the test on Candida albicans [6]; in the test on Staphylococcus aureus [7]) were 10 mm, 16 mm and 10 mm, respectively.
In the case of `CC(=O)C1=C(C)Nc2ccccc2SC1c1ccc(F)cc1` (stereo unspecified), the zone of inhibition at 100 µg/disc was found to be 9 mm in the test with Staphylococcus aureus [1], 11 mm in test [10] and 20 mm in the test with Candida albicans [11]. Also, the zone of inhibition at 200 µg/disc amounted to 10 mm in the test with Staphylococcus aureus [2], 11 mm in [9] and 20 mm with Candida albicans [12]. The “inhibition zone (IZ)” value in the test on Escherichia coli [3], with Escherichia coli [4] and in the test with Escherichia coli [8] was “inactive” each time. Further, the zone of inhibition at 50 µg/disc stood at 10 mm in [5], 18 mm in the test with Candida albicans [6] and 7 mm with Staphylococcus aureus [7].
With `CC(=O)C1=C(C)Nc2ccccc2SC1c1ccc(C)cc1` (stereo unspecified), the zone of inhibition at 100 µg/disc amounted to 9 mm in the test on Staphylococcus aureus [1], 7 mm in test [10] and 16 mm with Candida albicans [11]. The zone of inhibition at 200 µg/disc in the test on Staphylococcus aureus [2] came to 10 mm; in test [9], 7 mm; in the test on Candida albicans [12] it was 23 mm. For the same molecule, the “inhibition zone (IZ)” value with Escherichia coli [3], in the test on Escherichia coli [4] and in the test with Escherichia coli [8] was “inactive” each time. The zone of inhibition at 50 µg/disc in test [5] was found to be 7 mm; in the test on Candida albicans [6], 16 mm; in the test on Staphylococcus aureus [7], 7 mm.
Take `CC(=O)C1=C(C)Nc2ccccc2SC1c1ccc(Cl)cc1Cl` (stereo unspecified): the zone of inhibition at 100 µg/disc in the test with Staphylococcus aureus [1] was found to be 7 mm; in [10], 8 mm; in the test with Candida albicans [11], 10 mm. The zone of inhibition at 200 µg/disc in the test with Staphylococcus aureus [2] is 10 mm; in test [9] it was 11 mm; in the test on Candida albicans [12], 14 mm. For the same molecule, the “inhibition zone (IZ)” value in the test with Escherichia coli [3], in the test with Escherichia coli [4] and in the test on Escherichia coli [8] was “inactive” in each case. The zone of inhibition at 50 µg/disc in test [5] was 7 mm; in the test with Candida albicans [6] it was 9 mm; with Staphylococcus aureus [7], 7 mm.
For the molecule `CC(=O)C1=C(C)Nc2cc(Cl)ccc2SC1c1ccc(Br)cc1` (stereo unspecified), the zone of inhibition at 100 µg/disc was 10 mm with Staphylococcus aureus [1], 10 mm in test [10] and 11 mm in the test with Candida albicans [11]. Besides, the zone of inhibition at 200 µg/disc in the test on Staphylococcus aureus [2] was found to be 11 mm; in test [9] it was 11 mm; in the test on Candida albicans [12], 15 mm. Moreover, the “inhibition zone (IZ)” value in the test with Escherichia coli [3], in the test on Escherichia coli [4] and in the test on Escherichia coli [8] was “inactive” throughout. Further, the zone of inhibition at 50 µg/disc worked out at 9 mm in test [5], 10 mm in the test on Candida albicans [6] and 9 mm in the test on Staphylococcus aureus [7].
Turning to `COc1ccc(C2Sc3ccccc3NC(C)=C2C(C)=O)cc1` (stereo unspecified), the zone of inhibition at 100 µg/disc in the test on Staphylococcus aureus [1] turned out to be 7 mm; in test [10], 7 mm; in the test on Candida albicans [11] it was 9 mm. Moreover, the zone of inhibition at 200 µg/disc in the test on Staphylococcus aureus [2] turned out to be 10 mm; in test [9], 10 mm; in the test on Candida albicans [12], 11 mm. Besides, the “inhibition zone (IZ)” value (in the test on Escherichia coli [3]; in the test with Escherichia coli [4]; in test [5]; in the test with Escherichia coli [8]) was “inactive” each time. In addition, the zone of inhibition at 50 µg/disc in the test on Candida albicans [6] turned out to be 8 mm; with Staphylococcus aureus [7], 6.5 mm.
Consider `CC(=O)C1=C(C)Nc2cc(Cl)ccc2SC1c1ccc(F)cc1` (stereo unspecified), for which the zone of inhibition at 100 µg/disc with Staphylococcus aureus [1] is 9 mm; in test [10] it was 8 mm; in the test with Candida albicans [11], 9 mm. Moreover, the zone of inhibition at 200 µg/disc was determined as 9 mm in the test with Staphylococcus aureus [2], 8 mm in test [9] and 10 mm in the test on Candida albicans [12]. Also, the “inhibition zone (IZ)” value in the test with Escherichia coli [3], in the test with Escherichia coli [4] and in the test on Escherichia coli [8] was “inactive” throughout. Besides, the zone of inhibition at 50 µg/disc was 7 mm in [5], 8 mm in the test with Candida albicans [6] and 8 mm with Staphylococcus aureus [7].
Take `CCOC(=O)C1=C(C)Nc2ccccc2SC1c1ccc(C)cc1` (stereo unspecified): the “inhibition zone (IZ)” value (in the test on Staphylococcus aureus [1]; in the test on Staphylococcus aureus [2]; in the test on Escherichia coli [3]; with Escherichia coli [4]; in test [5]; with Candida albicans [6]) was “inactive” each time. Also, the “inhibition zone (IZ)” value (with Staphylococcus aureus [7]; in the test on Escherichia coli [8]; in [9]; in [10]; with Candida albicans [11]; with Candida albicans [12]) was “inactive” each time.
